Experiment [1] deals with SH-SY5Y. Put plainly: Neuroprotective activity against glutamate-induced toxicity in human SH-SY5Y cells assessed as cell viability at 10 uM pretreated for 1 hr followed by glutamate challenge measured after 24 hrs by MTT assay. In kind it is functional. Particulars: time 25 hrs, read-out: Activity. In short, it runs like this: (§1)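 SH-SY5Y cells attached 24 h, then pretreated 1 h with compound (0.1-10 μM) before glutamate 50 mM for 24 h. Viability by MTT. Morphology under phase-contrast microscope, scored by the USP 28 grade scale (0-4). Mean ± SEM of 4 independent experiments run in triplicate or quadruplicate, ANOVA with Dunnett test.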
A general note: Tetrazolium dyes change colour on reduction, which living cells bring about.

For experiment [2], the system named is SH-SY5Y. The experiment in a line: Neuroprotective activity against glutamate-induced toxicity in human SH-SY5Y cells assessed as reduction in sub G0/G1 phase cells at 10 uM pretreated for 1 hr followed by glutamate challenge measured after 24 hrs by propidium staining based flow cytometry. The conditions noted are these: time 25.0 hrs. The experiment is classed as functional, cell-based. In short, it runs like this: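 SH-SY5Y cells (2.5 x 10⁵ cells/mL) pretreated 1 h with compound, then given glutamate 50 mM for 24 h. Cells fixed in 70% ethanol (30 min, 4 °C), held at -20 °C for at least 24 h, stained with propidium iodide. Flow cytometry on at least 1x10⁴ cells, cell-cycle phases and sub-G₀/G₁ fraction quantified. 4 independent experiments.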
A general note: Flow cytometry measures light scatter and fluorescence of single cells or particles in a stream.

The species entered for experiment [3] is Rattus norvegicus. The experiment in a line: Neuroprotective activity against oxygen glucose deprivation/reperfusion-induced Wistar rat cortical brain assessed as reduction in LDH release relative to control. In kind it is functional. More on the design: concentration or dose not given beside the values. In short, it runs like this: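 Male Wistar rat cortical slices (400 μm) in oxygenated ACSF, pH 7.4, 1 h at room temperature, then 30 min at 37 °C. OGD for 30 min in glucose-free ACSF with 11 mM sucrose under 95% N₂/5% CO₂. Compound added in the reoxygenation buffer. Glutamate and LDH release measured. Mean ± SEM of at least four experiments, ANOVA with Dunnett test.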
For orientation: LDH leaks from cells whose membrane has failed.

Experiment [4] relates to SH-SY5Y. Put plainly: Neuroprotective activity against glutamate-induced toxicity in human SH-SY5Y cells assessed as reduction in cell shrinkage at 10 uM pretreated for 1 hr followed by glutamate challenge measured after 24 hrs by phase-contrast light microscopic analysis. The experiment is classed as functional, cell-based. Particulars: time 25.0 hrs. In short, it runs like this: as §1

The subject of experiment [5] is SH-SY5Y. The experiment in a line: Neuroprotective activity against glutamate-induced toxicity in human SH-SY5Y cells assessed as reduction in ROS production at 10 uM measured after 24 hrs by DCFH-DA staining based assay relative to control. The experiment is classed as functional. Also noted: scale not given: the % may be the effect or the level left. An outline of the steps: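 SH-SY5Y cells loaded with DCFH-DA (5 μM, 30 min) and washed before treatment. Pretreated 1 h with compound (0.1-10 μM), then glutamate 50 mM. Fluorescence (ex 485/em 535 nm) read at 1 h or 24 h and expressed as % inhibition of glutamate-induced ROS. 4 independent experiments.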

The subject of experiment [6] is SH-SY5Y. Put plainly: Neuroprotective activity against 6-OHDA-induced toxicity in human SH-SY5Y cells assessed as reduction in condensed and fragmented nuclei at 10 uM pretreated for 1 hr followed by 6-OHDA challenge measured after 2 hrs by DAPI staining based assay relative to control. The experiment is classed as functional. Also noted: scale not given: the % may be the effect or the level left. The conditions noted are these: time 3 hrs. An outline of the steps: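 DAPI staining of SH-SY5Y cells pretreated 1 h with compound at 10 μM, then given 6-OHDA 55 μM for 2 h. Condensed or fragmented nuclei scored as apoptotic. Mean ± SEM of 4 independent experiments.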

Experiment [7] relates to SH-SY5Y. Put plainly: Neuroprotective activity against 6-OHDA-induced toxicity in human SH-SY5Y cells assessed as reduction in condensed and fragmented nuclei at 0.1 uM pretreated for 1 hr followed by 6-OHDA challenge measured after 2 hrs by DAPI staining based assay relative to control. In kind it is functional, cell-based. The conditions noted are these: time 3.0 hrs.

The species named for experiment [8] is Rattus norvegicus. The experiment in a line: Inhibition of high voltage-activated calcium current in Wistar rat brain piriform cortex assessed as time required to inhibit barium current by whole cell patch clamp method. In kind it is functional. An outline of the steps:
(§2)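 Acutely dissociated P15-P22 Wistar rat piriform cortex neurons recorded whole-cell at holding -70 mV. 5 mM Ba²⁺ was the charge carrier, with a Cs methanesulfonate pipette. HVA currents evoked by step or ramp protocols from -60 mV. Compound applied by local perfusion (DMSO 0.02-0.67%). Peak I_Ba amplitude tracked over time, and concentration-response fitted with the sum of two Hill functions.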

The species entered for experiment [9] is Rattus norvegicus. Put plainly: Inhibition of high voltage-activated calcium current in Wistar rat brain piriform cortex assessed as blockade of barium current by whole cell patch clamp method. In kind it is functional. In short, it runs like this: as §2
For experiment [10], the species on record is Rattus norvegicus. The experiment in a line: Inhibition of transient voltage-dependent sodium current in Wistar rat brain piriform cortex layer by whole cell patch clamp method. In kind it is functional.
The species entered for experiment [11] is Rattus norvegicus. The experiment in a line: Inhibition of transient voltage-dependent sodium current in Wistar rat brain piriform cortex layer assessed as negative shift of inactivation function at 15 uM by whole cell patch clamp method. In kind it is functional.
The species entered for experiment [12] is Rattus norvegicus. Put plainly: Inhibition of transient voltage-dependent sodium current in Wistar rat brain piriform cortex layer assessed as reduction in maximal current amplitude at 5 uM by whole cell patch clamp method. In kind it is functional.
For experiment [13], the species on record is Rattus norvegicus. The experiment in a line: Inhibition of transient voltage-dependent sodium current in Wistar rat brain piriform cortex layer assessed as reduction in maximal current amplitude at 15 uM by whole cell patch clamp method. In kind it is functional.
Experiment [14] is filed under the species Rattus norvegicus. Put plainly: Inhibition of persistent voltage-dependent sodium current in Wistar rat brain piriform cortex layer at 5 uM by whole cell patch clamp method. The experiment is classed as functional.
The species named for experiment [15] is Rattus norvegicus. Put plainly: Inhibition of persistent voltage-dependent sodium current in Wistar rat brain piriform cortex layer at 15 uM by whole cell patch clamp method. The experiment is classed as functional.
For experiment [16], the species on record is Rattus norvegicus. The experiment in a line: Inhibition of persistent voltage-dependent sodium current in Wistar rat brain piriform cortex layer at 50 uM by whole cell patch clamp method. The experiment is classed as functional.

For orientation: IC50 means the concentration that inhibits the measured activity by half. Usually inhibition in vivo stands for the relative decrease from the control value, in per cent.

Activity calls are given as the source filed them. The rule behind the calls is not given here.

Take `CCCN(CCC)/C(C)=N/C1=Nc2ccccc2CS1`: the viability at 10 µM in experiment [1] is 65%. In addition, the result in experiment [2], in experiment [4] and in experiment [7] was Active. In addition, the figures for the Activity in [3], in [5] and in experiment [6] were 58.2%, 20% and more than 20%, respectively. Moreover, the Time in experiment [8] is reported as 128.2 ms. For the same compound, in experiment [9], the IC50 was 4.4 µM.
For `CCN(CC)/C(C)=N/C1=Nc2ccccc2CS1`, the viability at 10 µM in [1] worked out at 65%. For the same compound, the result in experiment [2], in experiment [4] and in [7] was Active. Also, the Activity in experiment [3] is listed as 72.4%; in experiment [5] it was 20%; in experiment [6] it was more than 20%; in experiment [11], 11.8 mV. In addition, the inhibition result in experiment [10] was “Dose-Dependent Effect”. Further, the inhibition in vivo at 5 µM in experiment [12] worked out at 26.4%; in [14], 70.7%. For the same compound, the results for the inhibition in vivo at 15 µM in experiment [13] and in experiment [15] were 24.2% and 77%, respectively. This compound yielded an inhibition in vivo at 50 µM in [16] of 91.8%. Besides, the IC50 in experiment [9] stood at 5.4 µM.

For the origin of these results see ChEMBL document CHEMBL5260794, “Synthesis and biological evaluation of a new class of benzothiazines as neuroprotective agents” (Eur J Med Chem, 2017).
